Experimental data taken from ChEMBL document CHEMBL1155462, “Structure-activity relationship for thiohydantoin androgen receptor antagonists for castration-resistant prostate cancer (CRPC)” (J Med Chem, 2010).
Active and inactive are the calls of the source. No cut-off for these calls is given here.

What was measured:
[1] = test system: Serum; assay: Drug level in SCID mouse serum at 10 mg/kg, iv; format: ADME, organism-based; design: dose 10 mg/kg, route intravenous; conditions: in vivo, read-out: Drug uptake
[2] = test system: LNCaP; assay: Inhibition of prostate specific antigen secretion in human LNCAP cells expressing androgen receptor at 1.25 to 10 uM in presence of charcoal stripped serum; format: functional, cell-based
In short: (§1)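 LNCaP/AR cells were made by viral infection with an AR cDNA to express 3–5 fold higher AR levels, mimicking CRPC. They were assayed in charcoal-stripped serum to mimic androgen depletion. Read-out was PSA level, with DMSO as the vehicle.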

[3] = test system: LNCaP; assay: Inhibition of prostate specific antigen expression in human LNCAP cells at 1.25 to 10 uM in presence of fetal bovine serum; format: functional, cell-based
[4] = molecular target: T1, Androgen receptor (Rattus norvegicus) (UniProt P15207); assay: Antagonist activity at androgen receptor in rat prostate gland at 0.625 to 20 uM by luciferase reporter gene assay; format: functional, tissue-based
T1 sequence (whole entry): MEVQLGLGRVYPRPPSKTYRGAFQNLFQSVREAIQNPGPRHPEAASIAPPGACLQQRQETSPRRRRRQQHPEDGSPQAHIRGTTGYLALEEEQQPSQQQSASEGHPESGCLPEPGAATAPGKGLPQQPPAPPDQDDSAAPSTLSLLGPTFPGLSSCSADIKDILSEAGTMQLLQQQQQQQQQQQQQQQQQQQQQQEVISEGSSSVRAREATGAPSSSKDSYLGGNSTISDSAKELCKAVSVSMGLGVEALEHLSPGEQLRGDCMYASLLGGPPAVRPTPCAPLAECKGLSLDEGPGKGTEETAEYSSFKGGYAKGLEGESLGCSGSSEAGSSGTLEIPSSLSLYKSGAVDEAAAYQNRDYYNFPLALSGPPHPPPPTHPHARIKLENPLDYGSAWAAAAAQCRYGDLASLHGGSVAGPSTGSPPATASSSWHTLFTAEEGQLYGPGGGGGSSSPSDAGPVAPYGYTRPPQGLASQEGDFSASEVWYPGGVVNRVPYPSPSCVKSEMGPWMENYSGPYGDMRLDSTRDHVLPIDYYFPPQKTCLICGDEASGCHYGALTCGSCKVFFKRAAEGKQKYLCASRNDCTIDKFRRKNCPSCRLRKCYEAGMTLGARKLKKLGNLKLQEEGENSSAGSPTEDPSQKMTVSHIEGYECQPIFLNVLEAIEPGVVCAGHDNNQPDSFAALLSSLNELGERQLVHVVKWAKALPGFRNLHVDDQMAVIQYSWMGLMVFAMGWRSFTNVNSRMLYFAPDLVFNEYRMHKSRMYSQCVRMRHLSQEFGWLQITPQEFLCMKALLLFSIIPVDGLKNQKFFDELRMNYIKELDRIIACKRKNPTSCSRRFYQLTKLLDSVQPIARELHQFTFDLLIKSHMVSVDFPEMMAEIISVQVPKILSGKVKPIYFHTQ

[5] = molecular target: T1, Androgen receptor (Rattus norvegicus); assay: Antagonist activity at androgen receptor in rat prostate gland at 1.25 to 10 uM by luciferase reporter gene assay; format: functional, tissue-based
[6] = test system: LNCaP; assay: Inhibition of prostate specific antigen expression in human LNCAP cells at 0.625 to 5 uM in presence of fetal bovine serum; format: functional, cell-based
[7] = test system: LAPC4; assay: Antitumor activity against human castration and bicalutamide-resistant LAPC4 cells xenografted in SCID mouse assessed as change in tumor volume at 10 mg/kg measured up to 20 days; format: functional, organism-based; design: dose 10 mg/kg
[8] = test system: LNCaP; assay: Inhibition of prostate specific antigen expression in human LNCAP cells at 0.625 to 20 uM in presence of fetal bovine serum; format: functional, cell-based
[9] = test system: LNCaP; assay: Inhibition of prostate specific antigen secretion in human LNCAP cells expressing androgen receptor in presence of charcoal stripped serum; format: functional, cell-based; in short: as §1
[10] = test system: LNCaP; assay: Inhibition of prostate specific antigen expression in human LNCAP cells at 100 to 1000 nM in presence of fetal bovine serum; format: functional, cell-based
[11] = test system: LNCaP; assay: Inhibition of prostate specific antigen expression in human LNCAP cells in presence of fetal bovine serum; format: functional, cell-based
[12] = test system: LAPC4; assay: Antitumor activity against human castration and bicalutamide-resistant LAPC4 cells xenografted in SCID mouse assessed as change in tumor volume measured up to 50 days; format: functional
[13] = test system: LNCaP; assay: Antitumor activity against human castration-resistant LNCAP cells expressing androgen receptor xenografted in SCID mouse assessed as change in tumor size at 10 mg/kg qd for 31 days; format: functional, organism-based; design: dose 10 mg/kg
In short: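 AR-overexpressing LNCaP cells were injected subcutaneously into the flanks of castrated SCID mice. Once tumors reached about 100–200 cubic mm, mice were randomized into groups of six. Vehicle or compound was given orally every day, and tumor volume change was followed.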

[14] = test system: LNCaP; assay: Inhibition of prostate specific antigen secretion in human LNCAP cells expressing androgen receptor at 100 to 1000 nM in presence of charcoal stripped serum; format: functional, cell-based; in short: as §1
[15] = test system: LNCaP; assay: Cytostatic activity against human castration-resistant LNCAP cells expressing androgen receptor xenografted in SCID mouse assessed as change in tumor size at 50 mg/kg qd measured up to 18 days; format: functional, organism-based; design: dose 50 mg/kg
[16] = test system: LNCaP; assay: Cytostatic activity against human castration-resistant LNCAP cells expressing androgen receptor xenografted in SCID mouse assessed as change in tumor size at 10 mg/kg qd measured up to 18 days; format: functional, organism-based; design: dose 10 mg/kg

SMILES | concentration [1] [µM] | inhibition [2] | Activity [3] | Activity [5] | Activity [6] | Activity [7] | Activity [8] | Activity [10] | IC50 [11] [nM] | other results
CC(O)(CS(=O)(=O)c1ccc(F)cc1)C(=O)Nc1ccc(C#N)c(C(F)(F)F)c1 (stereo not drawn) [BICALUTAMIDE] | 10000 | inactive | – | – | – | – | – | – | – | –
Cc1ccc(N2C(=S)N(c3ccc(C#N)c(C(F)(F)F)c3)C(=O)C2(C)C)cc1 | – | – | Active | Active | Active | Active | Active | – | – | Activity [4]: inactive
CNC(=O)CCCc1ccc(N2C(=S)N(c3ccc(C#N)c(C(F)(F)F)c3)C(=O)C23CCC3)cc1 | 390 | Active | – | – | – | – | – | Active | 92 | IC50 [9]: 92 nM
Cc1ccc(N2C(=S)N(c3ccc(C#N)c(C(F)(F)F)c3)C(=O)C23CCC3)cc1 | – | Active | Active | Active | Active | Active | Active | – | 124 | Activity [12]: Dose-dependent effect
CNC(=O)c1ccc(N2C(=S)N(c3ccc(C#N)c(C(F)(F)F)c3)C(=O)C23CCC3)cc1F | 9900 | – | – | – | – | – | – | Active | – | inhibition [9]: Dose-dependent effect; Activity [13]: Active; Activity [14]: Active; Activity [15]: Active; Activity [16]: Active
